Test results published in publication PMC3037833 (Angewandte Chemie (International ed. in English), 2010).
Where two headings read alike, the source gives them in different places. No end group written: not given here.

How the values were obtained:
[1] = biological target: T1, N1P2 (NHERF1 PDZ domain 2) (Homo sapiens, UniProt O14745); assay: Fluorescence polarization; type: binding
T1 sequence (O14745 154-234 limits assumed): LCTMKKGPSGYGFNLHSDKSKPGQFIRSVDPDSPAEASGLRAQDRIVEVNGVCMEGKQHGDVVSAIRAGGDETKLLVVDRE
In short: (§1)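 Test peptides were assayed by fluorescence polarization inhibition for binding to the isolated PDZ domain; the same format was applied across the five CFTR-associated PDZ domains.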

[2] = biological target: T2, N1P1 (NHERF1 PDZ domain 1) (Homo sapiens, UniProt O14745); assay: Fluorescence polarization; type: binding
T2 sequence (O14745 14-94 limits assumed): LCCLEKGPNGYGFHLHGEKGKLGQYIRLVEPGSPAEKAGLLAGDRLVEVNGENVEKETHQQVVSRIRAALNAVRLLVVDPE
In short: as §1

[3] = biological target: N2P1 (NHERF2 PDZ domain 1) (Homo sapiens, UniProt Q15599); assay: Fluorescence polarization; type: binding
[4] = biological target: N2P2 (NHERF2 PDZ domain 2) (Homo sapiens, UniProt Q15599); assay: Fluorescence polarization; type: binding
SSR510 = biological target: T3, SSR510 (Homo sapiens); assay: fluorescence polarization competition
T3 chain: ANGLMQTSKL

iCAL066 = biological target: T4, iCAL066 (N-terminal cysteine on peptide); assay: fluorescence polarization competition
T4 chain: MQTSII

iCAL056 = biological target: T5, iCAL056 (N-terminal cysteine on peptide); assay: fluorescence polarization competition
T5 chain: MQTSKI

iCAL356 = biological target: T6, iCAL356 (N-terminal cysteine on peptide); assay: fluorescence polarization competition
T6 chain: WQTSII

CFTR10 = biological target: T7, CFTR10 (Homo sapiens); assay: fluorescence polarization competition
T7 chain: TEEEVQDTRL

iCAL366 = biological target: T8, iCAL366 (N-terminal cysteine on peptide); assay: fluorescence polarization competition
T8 chain: WPTSII

iCAL3610 = biological target: T9, iCAL3610; assay: fluorescence polarization competition
T9 chain: ANSRWPTSII

SSR56 = biological target: T10, SSR56 (Homo sapiens, N-terminal cysteine on peptide); assay: fluorescence polarization competition
T10 chain: MQTSKL

iCAL368 = biological target: T11, iCAL368; assay: fluorescence polarization competition
T11 chain: SRWPTSII

F*-iCAL36 = biological target: T12, F*-iCAL36; assay: fluorescence polarization
T12 chain: fluorescein-ANSRWPTSII

Molecule | Ki [1] [µM] | Ki [2] [µM] | Ki ([3]; SD) [µM] | Ki ([4]; SD) [µM] | Ki ([1]; SD) [µM] | Ki ([2]; SD) [µM] | Ki [3] [µM] | Ki [4] [µM] | Ki (SSR510) [µM] | Ki (iCAL066) [µM] | Ki (iCAL056) [µM] | Ki (iCAL356) [µM] | Ki (CFTR10) [µM] | Ki (iCAL366) [µM] | Ki (iCAL3610) [µM] | Ki (SSR56) [µM] | Ki (iCAL368) [µM] | Kd (F*-iCAL36) [µM]
SRWPTSII [iCAL36_8] | > 5000 | > 5000 | 516 ± 183 | 433 ± 154 | – | – | – | – | – | – | – | – | – | – | – | – | – | –
CC(C)C[C@H](NC(=O)[C@H](CCCNC(=N)N)NC(=O)[C@@H](NC(=O)[C@H](CC(=O)O)NC(=O)[C@H](CCC(N)=O)NC(=O)[C@@H](NC(=O)[C@H](CCC(=O)O)NC(=O)[C@H](CCC(=O)O)NC(=O)[C@H](CCC(=O)O)NC(=O)[C@@H](N)[C@@H](C)O)C(C)C)[C@@H](C)O)C(=O)O [CFTR10, reference compound] | – | – | – | – | 1.9 ± 0.1 | 0.45 ± 0.02 | – | – | – | – | – | – | – | – | – | – | – | –
CC[C@H](C)[C@H](NC(=O)[C@@H](NC(=O)[C@H](CO)NC(=O)[C@@H](NC(=O)[C@@H]1CCCN1C(=O)[C@H](Cc1c[nH]c2ccccc12)NC(=O)[C@H](CCCNC(=N)N)NC(=O)[C@H](CO)NC(=O)[C@H](CC(N)=O)NC(=O)[C@H](C)N)[C@@H](C)O)[C@@H](C)CC)C(=O)O [iCAL36_10] | > 5000 | > 5000 | – | – | – | – | > 5000 | > 3000 | – | – | – | – | – | – | – | – | – | –
CSCC[C@H](NC(=O)[C@H](CC(C)C)NC(=O)CNC(=O)[C@H](CC(N)=O)NC(=O)[C@H](C)N)C(=O)N[C@@H](CCC(N)=O)C(=O)N[C@H](C(=O)N[C@@H](CO)C(=O)N[C@@H](CCCCN)C(=O)N[C@@H](CC(C)C)C(=O)O)[C@@H](C)O [SSR5_10, reference compound] | – | – | 38.6 ± 7.7 | 19.8 ± 2.7 | 130 ± 48 | 24.5 ± 1.9 | – | – | – | – | – | – | – | – | – | – | – | –
NHERF1 PDZ2 (protein) RPRLCTMKKGPSGYGFNLHSDKSKPGQFIRSVDPDSPAEASGLRAQDRIVEVNGVCMEGKQHGDVVSAIRAGGDETKLLVVDRETDE | – | – | – | – | – | – | – | – | 130 | 2400 | 1700 | > 5000 | 1.9 | > 5000 | > 5000 | 50.2 | > 5000 | > 1000
NHERF2 PDZ1 (protein) RPRLCRLVRGEQGYGFHLHGEKGRRGQFIRRVEPGSPAEAAALRAGDRLVEVNGVNVEGETHHQVVQRIKAVEGQTRLLVVDQETD | – | – | – | – | – | – | – | – | 38.6 | 245 | 806 | 496 | 1.1 | > 5000 | > 5000 | 31.7 | 516 | > 1000
NHERF1 PDZ1 (protein) LPRLCCLEKGPNGYGFHLHGEKGKLGQYIRLVEPGSPAEKAGLLAGDRLVEVNGENVEKETHQQVVSRIRAALNAVRLLVVDPETDE | – | – | – | – | – | – | – | – | 24.5 | 245 | 914 | 430 | 0.45 | > 5000 | > 5000 | 19.3 | > 5000 | > 1000
NHERF2 PDZ2 (protein) LRPRLCHLRKGPQGYGFNLHSDKSRPGQYIRSVDPGSPAARSGLRAQDRLIEVNGQNVEGLRHAEVVASIKAREDEARLLVVDPETD | – | – | – | – | – | – | – | – | 19.8 | 166 | 109 | 246 | 0.1 | > 5000 | > 3000 | 10 | 433 | > 1000
